From ChEMBL document CHEMBL1949650, “Design, synthesis, computational and biological evaluation of some new hydrazino derivatives of DHA and pyranopyrazoles” (2012)
The source made the active and inactive calls. The rule behind the calls is not given here.

How the values were obtained:
[1] = system: Rattus norvegicus; experiment: Antiinflammatory activity in rat assessed as inhibition of carrageenan-induced paw oedema at 50 mg/kg after 2 hrs by plethysmography relative to control; format: functional
Outline: (§1)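 0.1 ml of 1% carrageenan was injected subplantar into the right hind paw. Paw volume was measured plethysmographically immediately and at 1, 2, 3 and 4 h; oedema is the volume difference. Test compounds were dosed at 50 mg/kg b.w., with diclofenac sodium 50 mg/kg as reference. Percent inhibition was calculated against the saline control group. N = 5, mean ± SEM, ANOVA.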

[2] = system: Rattus norvegicus; experiment: Antiinflammatory activity in rat assessed as inhibition of carrageenan-induced paw oedema at 50 mg/kg after 3 hrs by plethysmography relative to control; format: functional; outline: as §1
[3] = system: Rattus norvegicus; experiment: Antiinflammatory activity in rat assessed as inhibition of carrageenan-induced paw oedema at 50 mg/kg after 4 hrs by plethysmography relative to controlchallenge by plethysmography; format: functional; outline: as §1
[4] = system: Mus musculus; experiment: Analgesic activity in Swiss albino mouse assessed as protection against acetic acid-induced wriths at 50 mg/kg, po administered 30 mins prior acetic acid challenge measured for 10 mins; format: functional
Outline: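 Adult Swiss albino mice (20-25 g) were used, with N = 5 per group. Wriths were counted for 10 min, starting 5 min after acetic acid injection, on day 1 as each mouse's control. Next day, 50 mg/kg was given orally 30 min before acetic acid. Diclofenac sodium was the standard. Protection = […] × 100 from group means. Analysis: mean ± SEM, one-way ANOVA, Tukey-Kramer.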

[5] = system: Rattus norvegicus; experiment: Antiinflammatory activity in rat assessed as inhibition of carrageenan-induced paw oedema at 50 mg/kg after 1 hr by plethysmography relative to control; format: functional; outline: as §1
[6] = system: Mus musculus; experiment: Analgesic activity in Swiss albino mouse assessed as inhibition of acetic acid-induced writhing at 50 mg/kg, po administered 30 mins prior acetic acid-induction measured after 1 hr by tail immersion method; format: functional, organism-based; parameters: dose 50 mg/kg
[7] = system: Mus musculus; experiment: Analgesic activity in Swiss albino mouse assessed as inhibition of acetic acid-induced writhing at 50 mg/kg, po administered 30 mins prior acetic acid-induction measured after 2 hrs by tail immersion method; format: functional, organism-based; parameters: dose 50 mg/kg
[8] = system: Mus musculus; experiment: Analgesic activity in Swiss albino mouse assessed as inhibition of acetic acid-induced writhing at 50 mg/kg, po administered 30 mins prior acetic acid-induction measured after 1 to 2 hrs by tail immersion method; format: functional, organism-based; parameters: dose 50 mg/kg

For `CC(=O)c1c(NNc2ccc(Br)cc2)cc(C)oc1=O`, the inhibition in vivo at 50 mg/kg [1] was 47.2%, the inhibition in vivo at 50 mg/kg [2] was 40.4% and the inhibition in vivo at 50 mg/kg [3] was 18.6%. The inhibition in vivo at 50 mg/kg [4] was 53.1% and the inhibition in vivo at 50 mg/kg [5] was 46.8%.

Compound `CC(=O)c1c(NNc2ccccc2)cc(C)oc1=O` has an inhibition in vivo at 50 mg/kg [1] of 57.3%, an inhibition in vivo at 50 mg/kg [2] of 55.6% and an inhibition in vivo at 50 mg/kg [3] of 52%. The Activity [6] was “Active”, the inhibition in vivo at 50 mg/kg [4] was 49.8% and the inhibition in vivo at 50 mg/kg [5] was 59.5%.

`CC(=O)c1c(NNc2nc(C)cc(C)n2)cc(C)oc1=O` gave an inhibition in vivo at 50 mg/kg [1] of 61.8%, an inhibition in vivo at 50 mg/kg [2] of 55.6% and an inhibition in vivo at 50 mg/kg [3] of 42.2%. The Activity [6] was “Active”, the inhibition in vivo at 50 mg/kg [4] was 64.9% and the inhibition in vivo at 50 mg/kg [5] was 59.5%.

`CC(=O)c1c(NNc2ccc(C)cc2)cc(C)oc1=O` gave an inhibition in vivo at 50 mg/kg [1] of 53.4%, an inhibition in vivo at 50 mg/kg [2] of 59.6% and an inhibition in vivo at 50 mg/kg [3] of 50%. For the same compound, the Activity [6] was “Active”, the inhibition in vivo at 50 mg/kg [4] was 70.2% and the inhibition in vivo at 50 mg/kg [5] was 60.1%.

`CC(=O)c1c(NNc2nc(-c3ccccc3)cs2)cc(C)oc1=O` was tested, and the inhibition in vivo at 50 mg/kg [1] was 48.3%, the inhibition in vivo at 50 mg/kg [2] was 45.5% and the inhibition in vivo at 50 mg/kg [3] was 23.5%. The Activity [7] was “Active”, the inhibition in vivo at 50 mg/kg [4] was 51.4% and the inhibition in vivo at 50 mg/kg [5] was 51.9%.

`CC(=O)c1c(NNc2cc(C)c3ccccc3n2)cc(C)oc1=O` gave an inhibition in vivo at 50 mg/kg [1] of 55%, an inhibition in vivo at 50 mg/kg [2] of 55.6% and an inhibition in vivo at 50 mg/kg [3] of 51%. For the same compound, the Activity [6] was “Active”, the Activity [7] was “Active” and the Activity [8] was “Active”. The inhibition in vivo at 50 mg/kg [4] was 75% and the inhibition in vivo at 50 mg/kg [5] was 51.9%.

Compound `Cc1cc2nn(-c3nc(-c4ccccc4)cs3)c(C)c2c(=O)o1` has an inhibition in vivo at 50 mg/kg [1] of 59.5%, an inhibition in vivo at 50 mg/kg [2] of 62.6% and an inhibition in vivo at 50 mg/kg [3] of 52.9%. For the same compound, the Activity [8] was “Active”, the inhibition in vivo at 50 mg/kg [4] was 70.2% and the inhibition in vivo at 50 mg/kg [5] was 67.1%.

With `O=C(O)Cc1ccccc1Nc1c(Cl)cccc1Cl` [DICLOFENAC SODIUM] the inhibition in vivo at 50 mg/kg [1] was 67.4%, the inhibition in vivo at 50 mg/kg [2] was 69.7% and the inhibition in vivo at 50 mg/kg [3] was 66.7%. For the same compound, the inhibition in vivo at 50 mg/kg [4] was 77.5% and the inhibition in vivo at 50 mg/kg [5] was 70.9%.

Compound `Cc1ccc(-n2nc3cc(C)oc(=O)c3c2C)cc1` has an inhibition in vivo at 50 mg/kg [1] of 58.4%, an inhibition in vivo at 50 mg/kg [2] of 54% and an inhibition in vivo at 50 mg/kg [3] of 41.7%. For the same compound, the Activity [7] was “Active”, the inhibition in vivo at 50 mg/kg [4] was 69.4% and the inhibition in vivo at 50 mg/kg [5] was 63.3%.

`COc1ccc(-n2nc3cc(C)oc(=O)c3c2C)cc1` gave an inhibition in vivo at 50 mg/kg [1] of 53.9%, an inhibition in vivo at 50 mg/kg [2] of 57.6% and an inhibition in vivo at 50 mg/kg [3] of 42.2%. For the same compound, the inhibition in vivo at 50 mg/kg [4] was 75.9% and the inhibition in vivo at 50 mg/kg [5] was 64.6%.

`CC(=O)c1c(NNc2ccc(Cl)cc2)cc(C)oc1=O` showed an inhibition in vivo at 50 mg/kg [1] of 57.3%, an inhibition in vivo at 50 mg/kg [2] of 58.6% and an inhibition in vivo at 50 mg/kg [3] of 28.4%. It also gave an inhibition in vivo at 50 mg/kg [4] of 75.1% and an inhibition in vivo at 50 mg/kg [5] of 54.4%.

For `Cc1cc2nn(-c3ccc(Cl)cc3)c(C)c2c(=O)o1`, the inhibition in vivo at 50 mg/kg [1] was 59.5%, the inhibition in vivo at 50 mg/kg [2] was 56.6% and the inhibition in vivo at 50 mg/kg [3] was 38.2%. The inhibition in vivo at 50 mg/kg [4] was 65.3% and the inhibition in vivo at 50 mg/kg [5] was 58.2%.

In the case of `Cc1cc2nn(-c3ccc(Br)cc3)c(C)c2c(=O)o1`, the inhibition in vivo at 50 mg/kg [1] is reported as 50.6%, the inhibition in vivo at 50 mg/kg [2] is reported as 49.5% and the inhibition in vivo at 50 mg/kg [3] is reported as 38.2%. For the same compound, the Activity [8] was “Active”, the inhibition in vivo at 50 mg/kg [4] was 44.9% and the inhibition in vivo at 50 mg/kg [5] was 59.5%.

With `Cc1cc2nn(-c3ccccc3)c(C)c2c(=O)o1` the inhibition in vivo at 50 mg/kg [1] was 55%, the inhibition in vivo at 50 mg/kg [2] was 52.5% and the inhibition in vivo at 50 mg/kg [3] was 43.1%. The Activity [6] was “Active”, the Activity [8] was “Active” and the inhibition in vivo at 50 mg/kg [4] was 50.2%. It also gave an inhibition in vivo at 50 mg/kg [5] of 57%.

In the case of `COc1ccc(NNc2cc(C)oc(=O)c2C(C)=O)cc1`, the inhibition in vivo at 50 mg/kg [1] is reported as 49.4%, the inhibition in vivo at 50 mg/kg [2] is reported as 44.4% and the inhibition in vivo at 50 mg/kg [3] is reported as 24.5%. The inhibition in vivo at 50 mg/kg [4] was 59.2% and the inhibition in vivo at 50 mg/kg [5] was 50%.

`CC(=O)c1c(NNc2nc3ccccc3s2)cc(C)oc1=O` was tested, and the inhibition in vivo at 50 mg/kg [1] was 58.4%, the inhibition in vivo at 50 mg/kg [2] was 54.5% and the inhibition in vivo at 50 mg/kg [3] was 49%. The Activity [6] was “Active”, the Activity [8] was “Active” and the inhibition in vivo at 50 mg/kg [4] was 65.3%. It also gave an inhibition in vivo at 50 mg/kg [5] of 64.6%.

Compound `CC(=O)c1c(NNc2ccc([N+](=O)[O-])cc2)cc(C)oc1=O` has an inhibition in vivo at 50 mg/kg [1] of 55%, an inhibition in vivo at 50 mg/kg [2] of 45.5% and an inhibition in vivo at 50 mg/kg [3] of 44.1%. The inhibition in vivo at 50 mg/kg [4] was 47.3% and the inhibition in vivo at 50 mg/kg [5] was 53.2%.
